In brackets after ≈: the same amount, converted by molar mass.
Columns and labels:
Format in all cases: functional
Bacillus = test: Antibacterial activity against Bacillus proteus ATCC 13315 after 24 hrs by micro-broth dilution method; conditions: ATCC 13315, 24 h
Method in brief: (§1)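 MIC by broth microdilution following NCCLS methods. Inoculum adjusted in sterile saline to 1×10^4–1×10^5 CFU. Compounds from DMSO stocks, two-fold serial dilutions in Mueller-Hinton broth at 256 down to 0.25 µg/mL. Incubation 37 °C, 24 h. DMSO solvent control at matching dilutions. Growth read visually and spectrophotometrically. MIC is the lowest concentration arresting growth.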

Escherichia coli = test: Antibacterial activity against Escherichia coli ATCC 25922 after 24 hrs by micro-broth dilution method; conditions: ATCC 25922, 24 h; method in brief: as §1
Pseudomonas aeruginosa = test: Antibacterial activity against Pseudomonas aeruginosa ATCC 27853 after 24 hrs by micro-broth dilution method; conditions: ATCC 27853, 24 h; method in brief: as §1
Bacillus subtilis = test: Antibacterial activity against Bacillus subtilis ATCC 21216 after 24 hrs by micro-broth dilution method; conditions: ATCC 21216, 24 h; method in brief: as §1
Candida albicans = test: Antifungal activity against Candida albicans ATCC 76615 after 24 hrs by micro-broth dilution method; conditions: ATCC 76615, 24 h
Method in brief: (§2)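 Broth microdilution per NCCLS. Spore suspension in sterile distilled water, taken from 1-day-old cultures on Sabouraud agar, final 1–5×10^3 spores/mL. Compounds diluted from stocks in RPMI 1640 to eleven concentrations, 0.25–256 µg/mL. Incubation 35 °C, 24 h. Growth scored visually and spectrophotometrically. MIC is the lowest concentration arresting fungal growth.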

Aspergillus fumigatus = test: Antifungal activity against Aspergillus fumigatus ATCC 96918 after 24 hrs by micro-broth dilution method; conditions: ATCC 96918, 24 h; method in brief: as §2
Staphylococcus aureus [1] = test: Antibacterial activity against Staphylococcus aureus ATCC 29213 after 24 hrs by micro-broth dilution method; conditions: ATCC 29213, 24 h
Method in brief: (§3)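 Broth microdilution per NCCLS in Mueller-Hinton broth. Inoculum adjusted in sterile saline to 1×10^4–1×10^5 CFU. Compounds taken from DMSO stocks and serially diluted two-fold to final 256–0.25 µg/mL (11 levels). Incubation 37 °C, 24 h, with a DMSO solvent control. Growth read visually and spectrophotometrically. MIC is the lowest concentration that arrests growth.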

Staphylococcus aureus [2] = test: Antibacterial activity against methicillin-resistant Staphylococcus aureus N315 after 24 hrs by micro-broth dilution method; conditions: N315, 24 h; method in brief: as §3

## Clc1ccc(CN(CCn2ccnc2)CCn2ccnc2)cc1Cl.O=[N+]([O-])O
Bacillus
  MIC: 32 µg/mL
Escherichia coli
  MIC: 4 µg/mL
Pseudomonas aeruginosa
  MIC: 64 µg/mL
Bacillus subtilis
  MIC: 16 µg/mL
Candida albicans
  MIC: > 256 µg/mL
Aspergillus fumigatus
  MIC: 64 µg/mL
Staphylococcus aureus [1]
  MIC: 16 µg/mL
Staphylococcus aureus [2]
  MIC: 16 µg/mL

## Fc1ccc(CN(CCn2cncn2)CCn2cncn2)c(F)c1.O=[N+]([O-])O
Bacillus
  MIC: > 256 µg/mL
Escherichia coli
  MIC: 128 µg/mL
Pseudomonas aeruginosa
  MIC: 16 µg/mL
Bacillus subtilis
  MIC: 32 µg/mL
Candida albicans
  MIC: 64 µg/mL
Aspergillus fumigatus
  MIC: > 256 µg/mL
Staphylococcus aureus [1]
  MIC: 128 µg/mL
Staphylococcus aureus [2]
  MIC: > 256 µg/mL

## Cl.Fc1ccc(CN(CCn2cnc3ccccc32)CCn2cnc3ccccc32)c(F)c1
Bacillus
  MIC: 64 µg/mL
Escherichia coli
  MIC: > 256 µg/mL
Pseudomonas aeruginosa
  MIC: > 256 µg/mL
Bacillus subtilis
  MIC: > 256 µg/mL
Candida albicans
  MIC: > 256 µg/mL
Aspergillus fumigatus
  MIC: > 256 µg/mL
Staphylococcus aureus [1]
  MIC: 32 µg/mL
Staphylococcus aureus [2]
  MIC: 128 µg/mL

## Clc1ccc(CN(CCn2cnc3ccccc32)CCn2cnc3ccccc32)c(Cl)c1
Bacillus
  MIC: 32 µg/mL (≈ 68.9 µM)
Escherichia coli
  MIC: 128 µg/mL (≈ 276 µM)
Pseudomonas aeruginosa
  MIC: 32 µg/mL (≈ 68.9 µM)
Bacillus subtilis
  MIC: 32 µg/mL (≈ 68.9 µM)
Candida albicans
  MIC: > 256 µg/mL
Aspergillus fumigatus
  MIC: > 256 µg/mL
Staphylococcus aureus [1]
  MIC: 32 µg/mL (≈ 68.9 µM)
Staphylococcus aureus [2]
  MIC: 64 µg/mL (≈ 138 µM)

## Cl.Fc1ccc(CN(CCn2ccnc2)CCn2ccnc2)c(F)c1
Bacillus
  MIC: 32 µg/mL
Escherichia coli
  MIC: 16 µg/mL
Pseudomonas aeruginosa
  MIC: 64 µg/mL
Bacillus subtilis
  MIC: 8 µg/mL
Candida albicans
  MIC: 128 µg/mL
Aspergillus fumigatus
  MIC: > 256 µg/mL
Staphylococcus aureus [1]
  MIC: 16 µg/mL
Staphylococcus aureus [2]
  MIC: 16 µg/mL

## Clc1ccc(CN(CCn2cncn2)CCn2cncn2)cc1Cl.O=[N+]([O-])O
Bacillus
  MIC: 0.25 µg/mL
Escherichia coli
  MIC: 32 µg/mL
Pseudomonas aeruginosa
  MIC: 64 µg/mL
Bacillus subtilis
  MIC: 16 µg/mL
Candida albicans
  MIC: 256 µg/mL
Aspergillus fumigatus
  MIC: > 256 µg/mL
Staphylococcus aureus [1]
  MIC: 16 µg/mL
Staphylococcus aureus [2]
  MIC: 64 µg/mL

## Fc1ccc(CN(CCn2ccnc2)CCn2ccnc2)c(F)c1
Bacillus
  MIC: 64 µg/mL (≈ 193 µM)
Escherichia coli
  MIC: 64 µg/mL (≈ 193 µM)
Pseudomonas aeruginosa
  MIC: 128 µg/mL (≈ 386 µM)
Bacillus subtilis
  MIC: 32 µg/mL (≈ 96.6 µM)
Candida albicans
  MIC: > 256 µg/mL
Aspergillus fumigatus
  MIC: > 256 µg/mL
Staphylococcus aureus [1]
  MIC: 32 µg/mL (≈ 96.6 µM)
Staphylococcus aureus [2]
  MIC: 32 µg/mL (≈ 96.6 µM)

## Clc1ccc(CN(CCn2cncn2)CCn2cncn2)cc1Cl
Bacillus
  MIC: 0.5 µg/mL (≈ 1.37 µM)
Escherichia coli
  MIC: 32 µg/mL (≈ 87.4 µM)
Pseudomonas aeruginosa
  MIC: 64 µg/mL (≈ 175 µM)
Bacillus subtilis
  MIC: 32 µg/mL (≈ 87.4 µM)
Candida albicans
  MIC: > 256 µg/mL
Aspergillus fumigatus
  MIC: > 256 µg/mL
Staphylococcus aureus [1]
  MIC: 64 µg/mL (≈ 175 µM)
Staphylococcus aureus [2]
  MIC: 256 µg/mL (≈ 699 µM)

## Clc1ccc(CN(CCn2ccnc2)CCn2ccnc2)cc1
Bacillus
  MIC: 128 µg/mL (≈ 388 µM)
Escherichia coli
  MIC: 32 µg/mL (≈ 97 µM)
Pseudomonas aeruginosa
  MIC: 64 µg/mL (≈ 194 µM)
Bacillus subtilis
  MIC: 64 µg/mL (≈ 194 µM)
Candida albicans
  MIC: > 256 µg/mL
Aspergillus fumigatus
  MIC: > 256 µg/mL
Staphylococcus aureus [1]
  MIC: 64 µg/mL (≈ 194 µM)
Staphylococcus aureus [2]
  MIC: 64 µg/mL (≈ 194 µM)

## Clc1ccc(CN(CCn2cncn2)CCn2cncn2)c(Cl)c1
Bacillus
  MIC: 16 µg/mL (≈ 43.7 µM)
Escherichia coli
  MIC: 64 µg/mL (≈ 175 µM)
Pseudomonas aeruginosa
  MIC: 32 µg/mL (≈ 87.4 µM)
Bacillus subtilis
  MIC: > 256 µg/mL
Candida albicans
  MIC: 0.25 µg/mL (≈ 0.683 µM)
Aspergillus fumigatus
  MIC: > 256 µg/mL
Staphylococcus aureus [1]
  MIC: 64 µg/mL (≈ 175 µM)
Staphylococcus aureus [2]
  MIC: 256 µg/mL (≈ 699 µM)

## Clc1ccc(CN(CCn2cncn2)CCn2cncn2)cc1
Bacillus
  MIC: 128 µg/mL (≈ 386 µM)
Escherichia coli
  MIC: 256 µg/mL (≈ 772 µM)
Pseudomonas aeruginosa
  MIC: 16 µg/mL (≈ 48.2 µM)
Bacillus subtilis
  MIC: > 256 µg/mL
Candida albicans
  MIC: > 256 µg/mL
Aspergillus fumigatus
  MIC: > 256 µg/mL
Staphylococcus aureus [1]
  MIC: > 256 µg/mL
Staphylococcus aureus [2]
  MIC: > 256 µg/mL

## OCCN(CCO)Cc1ccc(Cl)cc1Cl
Bacillus
  MIC: 128 µg/mL (≈ 485 µM)
Escherichia coli
  MIC: 256 µg/mL (≈ 969 µM)
Pseudomonas aeruginosa
  MIC: 128 µg/mL (≈ 485 µM)
Bacillus subtilis
  MIC: 256 µg/mL (≈ 969 µM)
Candida albicans
  MIC: 128 µg/mL (≈ 485 µM)
Aspergillus fumigatus
  MIC: 256 µg/mL (≈ 969 µM)
Staphylococcus aureus [1]
  MIC: 128 µg/mL (≈ 485 µM)
Staphylococcus aureus [2]
  MIC: 256 µg/mL (≈ 969 µM)

## Fc1ccc(CN(CCn2cnc3ccccc32)CCn2cnc3ccccc32)c(F)c1
Bacillus
  MIC: 64 µg/mL (≈ 148 µM)
Escherichia coli
  MIC: 128 µg/mL (≈ 297 µM)
Pseudomonas aeruginosa
  MIC: > 256 µg/mL
Bacillus subtilis
  MIC: 64 µg/mL (≈ 148 µM)
Candida albicans
  MIC: > 256 µg/mL
Aspergillus fumigatus
  MIC: > 256 µg/mL
Staphylococcus aureus [1]
  MIC: 64 µg/mL (≈ 148 µM)
Staphylococcus aureus [2]
  MIC: > 256 µg/mL

## Fc1ccc(CN(CCn2cnc3ccccc32)CCn2cnc3ccccc32)c(F)c1.O=[N+]([O-])O
Bacillus
  MIC: 128 µg/mL
Escherichia coli
  MIC: > 256 µg/mL
Pseudomonas aeruginosa
  MIC: > 256 µg/mL
Bacillus subtilis
  MIC: > 256 µg/mL
Candida albicans
  MIC: > 256 µg/mL
Aspergillus fumigatus
  MIC: > 256 µg/mL
Staphylococcus aureus [1]
  MIC: 128 µg/mL
Staphylococcus aureus [2]
  MIC: 256 µg/mL

## Cl.Clc1ccc(CN(CCn2cncn2)CCn2cncn2)c(Cl)c1
Bacillus
  MIC: 4 µg/mL
Escherichia coli
  MIC: 32 µg/mL
Pseudomonas aeruginosa
  MIC: 16 µg/mL
Bacillus subtilis
  MIC: 128 µg/mL
Candida albicans
  MIC: 0.25 µg/mL
Aspergillus fumigatus
  MIC: 128 µg/mL
Staphylococcus aureus [1]
  MIC: 16 µg/mL
Staphylococcus aureus [2]
  MIC: 128 µg/mL

## Clc1cccc(CN(CCn2cncn2)CCn2cncn2)c1
Bacillus
  MIC: 32 µg/mL (≈ 96.4 µM)
Escherichia coli
  MIC: > 256 µg/mL
Pseudomonas aeruginosa
  MIC: 16 µg/mL (≈ 48.2 µM)
Bacillus subtilis
  MIC: > 256 µg/mL
Candida albicans
  MIC: > 256 µg/mL
Aspergillus fumigatus
  MIC: > 256 µg/mL
Staphylococcus aureus [1]
  MIC: 256 µg/mL (≈ 772 µM)
Staphylococcus aureus [2]
  MIC: 256 µg/mL (≈ 772 µM)

## OCCN(CCO)Cc1ccc(Cl)c(Cl)c1
Bacillus
  MIC: 128 µg/mL (≈ 485 µM)
Escherichia coli
  MIC: 128 µg/mL (≈ 485 µM)
Pseudomonas aeruginosa
  MIC: > 256 µg/mL
Bacillus subtilis
  MIC: 128 µg/mL (≈ 485 µM)
Candida albicans
  MIC: > 256 µg/mL
Aspergillus fumigatus
  MIC: > 256 µg/mL
Staphylococcus aureus [1]
  MIC: 256 µg/mL (≈ 969 µM)
Staphylococcus aureus [2]
  MIC: > 256 µg/mL

## Cl.Fc1ccc(CN(CCn2cncn2)CCn2cncn2)c(F)c1
Bacillus
  MIC: 256 µg/mL
Escherichia coli
  MIC: 64 µg/mL
Pseudomonas aeruginosa
  MIC: 8 µg/mL
Bacillus subtilis
  MIC: 32 µg/mL
Candida albicans
  MIC: 32 µg/mL
Aspergillus fumigatus
  MIC: 256 µg/mL
Staphylococcus aureus [1]
  MIC: 64 µg/mL
Staphylococcus aureus [2]
  MIC: > 256 µg/mL

## Cl.Clc1ccc(CN(CCn2ccnc2)CCn2ccnc2)c(Cl)c1
Bacillus
  MIC: 32 µg/mL
Escherichia coli
  MIC: 16 µg/mL
Pseudomonas aeruginosa
  MIC: 4 µg/mL
Bacillus subtilis
  MIC: 8 µg/mL
Candida albicans
  MIC: 64 µg/mL
Aspergillus fumigatus
  MIC: > 256 µg/mL
Staphylococcus aureus [1]
  MIC: 4 µg/mL
Staphylococcus aureus [2]
  MIC: 8 µg/mL

## Clc1ccc(CN(CCn2ccnc2)CCn2ccnc2)cc1Cl
Bacillus
  MIC: 64 µg/mL (≈ 176 µM)
Escherichia coli
  MIC: 16 µg/mL (≈ 43.9 µM)
Pseudomonas aeruginosa
  MIC: 64 µg/mL (≈ 176 µM)
Bacillus subtilis
  MIC: 16 µg/mL (≈ 43.9 µM)
Candida albicans
  MIC: > 256 µg/mL
Aspergillus fumigatus
  MIC: 64 µg/mL (≈ 176 µM)
Staphylococcus aureus [1]
  MIC: 16 µg/mL (≈ 43.9 µM)
Staphylococcus aureus [2]
  MIC: 32 µg/mL (≈ 87.8 µM)

## Clc1cccc(CN(CCn2ccnc2)CCn2ccnc2)c1
Bacillus
  MIC: 64 µg/mL (≈ 194 µM)
Escherichia coli
  MIC: 32 µg/mL (≈ 97 µM)
Pseudomonas aeruginosa
  MIC: 32 µg/mL (≈ 97 µM)
Bacillus subtilis
  MIC: 128 µg/mL (≈ 388 µM)
Candida albicans
  MIC: > 256 µg/mL
Aspergillus fumigatus
  MIC: > 256 µg/mL
Staphylococcus aureus [1]
  MIC: 64 µg/mL (≈ 194 µM)
Staphylococcus aureus [2]
  MIC: > 256 µg/mL

From ChEMBL document CHEMBL1240446, “Synthesis and biological activities of novel amine-derived bis-azoles as potential antibacterial and antifungal agents” (2010)
